Legend:
SW-620 [1] = assay: Cytotoxicity against human SW620 cells selected at 20 ng/mL adriamycin after 72 hrs by MTT assay; type: functional, cell-based; settings: SW-620, 72 h
Procedure, shortened: (§1)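 Lines grown in RPMI with 10% FBS and 2 mM L-glutamine. MTT assay: 4000 cells/well attached 24 h before serially diluted drug, then 72 h exposure at 37 °C, 5% CO2. MTT in IMDM 4 h, lysis in acidified ethanol 15 min, absorbance 570 nm minus 690 nm. IC50 is the concentration halving untreated absorbance. Three independent experiments, each in triplicate.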

[2] = Cytotoxicity against P-gp expressing human KBV1 cells after 72 hrs by MTT assay in presence of 10 uM CsA; type: functional, cell-based; settings: KB-V1, 72 h
Procedure, shortened: (§2)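 KB-3-1 and KB-V1 cells in DMEM. Test drug co-administered with a P-gp inhibitor at: verapamil 1 uM, CsA 10 uM, DCPQ 100 nM, TQR 100 nM. MTT assay after 72 h at 37 °C: 4000 cells/well, MTT 4 h, acidified ethanol, A570 corrected at 690 nm. IC50 ± SD at 50% of untreated absorbance. Three experiments in triplicate.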

OVCAR-8 = assay: Cytotoxicity against human OVCAR8 cells after 72 hrs by MTT assay; type: functional, cell-based; settings: OVCAR-8, 72 h; procedure, shortened: as §1
CHO [3] = assay: Cytotoxicity against CHO cells after 72 hrs by MTT assay; type: cell-based; settings: Cricetulus griseus
Procedure, shortened: (§3)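 CHO and colchicine-selected C5 cells kept in AlphaMEM with 10% FBS. MTT assay: 4000 cells/well settled 24 h, then serially diluted drug added. Incubated 72 h at 37 °C, 5% CO2. MTT in IMDM for 4 h, then acidified ethanol lysis for 15 min. Read A570, background-corrected at 690 nm. IC50 is the concentration giving 50% of untreated absorbance. Three experiments, each in triplicate.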

[4] = Aqueous solubility of the compound; type: physicochemical; settings: buffer
[5] = Cytotoxicity against doxorubicin-selected human ZR-75B cells after 72 hrs by MTT assay; type: functional, cell-based; procedure, shortened: as §1
NIH3T3 [6] = assay: Cytotoxicity against mouse NIH/3T3 cells selected at 1 ug/mL colchicine after 72 hrs by MTT assay; type: functional, cell-based; settings: NIH3T3, 72 h
Procedure, shortened: (§4)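 Grown in DMEM with 10% FBS. MTT assay: 4000 cells/well, 24 h settling, serial dilutions of drug, 72 h at 37 °C in 5% CO2. MTT in IMDM 4 h, then acidified ethanol 15 min, A570 with 690 nm background. IC50 is the concentration reducing absorbance to 50% of untreated control. Three experiments in triplicate. KB-V1-R comes from KB-V1 grown long-term drug-free.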

NIH3T3 [7] = assay: Cytotoxicity against mouse NIH/3T3 cells after 72 hrs by MTT assay; type: cell-based; settings: NIH3T3, 72 h; procedure, shortened: as §4
NIH3T3 [8] = assay: Cytotoxicity against mouse NIH/3T3 cells transfected with wild type p-glycoprotein ABCB1 selected at 600 ug/ml vincristine after 72 hrs by MTT assay; type: functional, cell-based; settings: NIH3T3, 72 h, in the assay text read “600 ng/ml” for “600 ug/ml”; procedure, shortened: as §4
NIH3T3 [9] = assay: Cytotoxicity against 2.4 ug/mL vincristine selected mouse NIH/3T3 cells transfected with P-gp Ser to Asp phosphorylation mutant after 72 hrs by MTT assay; type: functional, cell-based; settings: NIH3T3, 72 h; procedure, shortened: as §4
[10] = Cytotoxicity against P-gp expressing human KBV1 cells after 72 hrs by MTT assay in presence of 100 nM TQR; settings: KB-V1, 72 h
[11] = Cytotoxicity against P-gp-negative human KB-3-1 cells after 72 hrs by MTT assay in presence of 10 uM CsA; type: functional, cell-based; settings: KB 3-1, 72 h; procedure, shortened: as §2
[12] = Cytotoxicity against P-gp expressing human KBV1 cells after 72 hrs by MTT assay in presence of 100 uM DCPQ; settings: KB-V1, 72 h
[13] = Selectivity ratio of IC50 for pig LLC-PK1 cells transfected with empty vector to IC50 for pig LLC-PK1 cells; type: ADME, cell-based, Sus scrofa; settings: read-out: Ratio IC50
Procedure, shortened: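 Selectivity ratio: IC50 in the parental or empty-vector cells divided by IC50 in the P-gp-expressing cells (KB-V1, or ABCB1-transfected LLC-PK1). MTT assay: 4000 cells/well established for 24 h, then 72 h exposure to serially diluted drug at 37 °C, 5% CO2. MTT for 4 h, acidified ethanol lysis, A570 corrected at A690. IC50 is the concentration giving 50% of untreated absorbance, from at least three experiments.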

LLC-PK1 [14] = assay: Cytotoxicity against pig LLC-PK1 cells transfected with empty vector after 72 hrs by MTT assay; type: cell-based; settings: Sus scrofa, LLC-PK1, 72 h
Procedure, shortened: (§5)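 LLC-PK1 empty-vector lines grown in M199 with 10% FBS; transfected lines also in 0.5 mg/mL G418. MTT assay: 4000 cells/well for 24 h, then serially diluted drug for 72 h at 37 °C, 5% CO2. MTT 4 h, acidified ethanol, A570 minus 690 nm. IC50 is 50% of untreated absorbance. Triplicate wells, three experiments.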

NIH3T3 [15] = assay: Cytotoxicity against mouse NIH/3T3 cells transfected with wild-type P-gp G185 after 72 hrs by MTT assay; type: functional, cell-based; settings: NIH3T3, 72 h; procedure, shortened: as §4
[16] = Cytotoxicity against human Ew36 cells after 72 hrs by MTT assay; type: functional, cell-based; settings: Ew36, 72 h; procedure, shortened: as §1
NIH3T3 [17] = assay: Cytotoxicity against mouse NIH/3T3 cells selected at 30 ug/ml vincristine after 72 hrs by MTT assay; type: functional, cell-based; settings: NIH3T3, 72 h, in the assay text read “30 ng/ml” for “30 ug/ml”; procedure, shortened: as §4
[18] = Cytotoxicity against human ZR-75B cells after 72 hrs by MTT assay; type: functional, cell-based; procedure, shortened: as §1
[19] = Cytotoxicity against adriamycin-selected human MES-SA cells after 72 hrs by MTT assay; type: functional, cell-based
Procedure, shortened: (§6)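 MES-SA and MES-SA/Dx5 lines kept in McCoy's 5A with 10% FBS. MTT assay: seeded at 4000 cells/well for 24 h, serial drug dilutions, 72 h at 37 °C and 5% CO2. MTT 4 h, acidified ethanol lysis, A570 corrected at 690 nm. IC50 is 50% absorbance versus untreated wells. Three separate experiments in triplicate.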

HEK293 [20] = assay: Cytotoxicity against human HEK293 cells after 72 hrs by MTT assay; type: functional, cell-based; settings: HEK293, 72 h; procedure, shortened: as §4
CHO [21] = assay: Cytotoxicity against CHO cells selected at 1 ug/mL colchicine after 72 hrs by MTT assay; type: functional, cell-based; settings: Cricetulus griseus; procedure, shortened: as §3
[22] = Cytotoxicity against P-gp-negative human KB-3-1 cells after 72 hrs by MTT assay in presence of 100 nM TQR; settings: KB 3-1, 72 h
MDA-MB-231 [23] = assay: Cytotoxicity against human MDA-MB-231 cells selected at 100 ug/ml vinblastine after 72 hrs by MTT assay; type: functional, cell-based; settings: MDA-MB-231, 72 h, in the assay text read “100 ng/ml” for “100 ug/ml”; procedure, shortened: as §1
HEK293 [24] = assay: Cytotoxicity against human HEK293 cells transfected with plasmid expressing MDR1 after 72 hrs by MTT assay; type: functional, cell-based; settings: HEK293, 72 h
Procedure, shortened: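 ABCB1-transfected HEK293 grown in DMEM with 10% FBS and 1 mg/mL G418. MTT assay: 4000 cells/well for 24 h, serial drug dilutions, 72 h at 37 °C, 5% CO2. MTT 4 h, acidified ethanol lysis, A570 corrected at 690 nm. IC50 at 50% of untreated absorbance. Three experiments in triplicate.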

[25] = Cytotoxicity against P-gp expressing human KBV1 cells after 72 hrs by MTT assay in presence of 1 uM verapamil; type: functional, cell-based; settings: KB-V1, 72 h; procedure, shortened: as §2
[26] = Cytotoxicity against human MES-SA cells after 72 hrs by MTT assay; type: functional, cell-based; procedure, shortened: as §6
MDA-MB-231 [27] = assay: Cytotoxicity against human MDA-MB-231 cells after 72 hrs by MTT assay; type: functional, cell-based; settings: MDA-MB-231, 72 h; procedure, shortened: as §1
LLC-PK1 [28] = assay: Cytotoxicity against pig LLC-PK1 cells after 72 hrs by MTT assay; type: cell-based; settings: Sus scrofa, LLC-PK1, 72 h; procedure, shortened: as §5
[29] = Cytotoxicity against human Ew36 cells selected at 120 ng/mL vincristine after 72 hrs by MTT assay; type: functional, cell-based; settings: Ew36, 72 h; procedure, shortened: as §1
[30] = Cytotoxicity against P-gp-negative human KB-3-1 cells after 72 hrs by MTT assay in presence of 100 nM DCPQ; settings: KB 3-1, 72 h
NCI/ADR-RES = assay: Cytotoxicity against adriamycin-selected human NCI/ADR-RES cells after 72 hrs by MTT assay; type: functional, cell-based; procedure, shortened: as §1
SW-620 [31] = assay: Cytotoxicity against human SW620 cells after 72 hrs by MTT assay; type: functional, cell-based; settings: SW-620, 72 h; procedure, shortened: as §1
[32] = Cytotoxicity against P-gp-negative human KB-3-1 cells after 72 hrs by MTT assay in presence of 1 uM verapamil; type: functional, cell-based; settings: KB 3-1, 72 h; procedure, shortened: as §2

COc1ccc(NC(=S)NNC2=c3ccccc3=NC2=O)cc1
IC50 (SW-620 [1]): 3.74 µM | IC50 [2]: 8.33 µM | IC50 (OVCAR-8): 6.69 µM | IC50 (CHO [3]): 3.04 µM | solubility [4]: < 0.2 µg/mL | IC50 [5]: 1.21 µM | IC50 (NIH3T3 [6]): 3.17 µM | IC50 (NIH3T3 [7]): 8.12 µM | IC50 (NIH3T3 [8]): 3.59 µM | IC50 (NIH3T3 [9]): 3.14 µM | IC50 [10]: 11.6 µM | IC50 [11]: 11.4 µM | IC50 [12]: 14 µM | selectivity ratio [13]: 9.2 | IC50 (LLC-PK1 [14]): 36.8 µM | IC50 (NIH3T3 [15]): 1.06 µM | IC50 [16]: 2.48 µM | IC50 (NIH3T3 [17]): 4.58 µM | IC50 [18]: 5.06 µM | IC50 [19]: 13.8 µM | IC50 (HEK293 [20]): 6.23 µM | IC50 (CHO [21]): 0.97 µM | IC50 [22]: 12.1 µM | IC50 (MDA-MB-231 [23]): 4.86 µM | IC50 (HEK293 [24]): 2.55 µM | IC50 [25]: 2.23 µM | IC50 [26]: 22.4 µM | IC50 (MDA-MB-231 [27]): 13.8 µM | IC50 (LLC-PK1 [28]): 3.99 µM | IC50 [29]: 0.99 µM | IC50 [30]: 12.4 µM | IC50 (NCI/ADR-RES): 3.79 µM | IC50 (SW-620 [31]): 9.04 µM | IC50 [32]: 9.68 µM
